Test results as given in ChEMBL document CHEMBL2417381, “New anticancer agents mimicking protein recognition motifs” (J Med Chem, 2013).
Activity calls are given as the source filed them. The calls are words filed in the database; no cut-off is given here.

Tests used:
[1] = biological target: Tumour suppressor p53/oncoprotein Mdm2 (Homo sapiens) (UniProt P04637+Q00987); assay: Inhibition of human recombinant p53-MDM2 interaction assessed as p53 release by NMR spectroscopy relative to untreated control; assay type: protein assay
Chain of Tumour suppressor p53/oncoprotein Mdm2 (Homo sapiens) (P04637 whole entry, looked up, the tested form may be a part): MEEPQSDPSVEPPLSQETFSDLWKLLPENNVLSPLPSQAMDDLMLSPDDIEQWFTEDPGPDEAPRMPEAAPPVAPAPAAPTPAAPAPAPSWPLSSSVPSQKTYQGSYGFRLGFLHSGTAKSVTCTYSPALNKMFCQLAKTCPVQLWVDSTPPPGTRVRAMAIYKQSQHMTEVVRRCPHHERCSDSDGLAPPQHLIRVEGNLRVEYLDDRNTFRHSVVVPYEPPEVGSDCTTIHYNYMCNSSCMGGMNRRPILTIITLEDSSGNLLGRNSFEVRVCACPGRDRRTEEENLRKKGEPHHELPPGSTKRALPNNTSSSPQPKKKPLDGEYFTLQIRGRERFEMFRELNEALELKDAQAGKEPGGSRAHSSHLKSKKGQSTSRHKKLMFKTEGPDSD
Chain of Tumour suppressor p53/oncoprotein Mdm2 (Homo sapiens) (Q00987 whole entry, looked up, the tested form may be a part): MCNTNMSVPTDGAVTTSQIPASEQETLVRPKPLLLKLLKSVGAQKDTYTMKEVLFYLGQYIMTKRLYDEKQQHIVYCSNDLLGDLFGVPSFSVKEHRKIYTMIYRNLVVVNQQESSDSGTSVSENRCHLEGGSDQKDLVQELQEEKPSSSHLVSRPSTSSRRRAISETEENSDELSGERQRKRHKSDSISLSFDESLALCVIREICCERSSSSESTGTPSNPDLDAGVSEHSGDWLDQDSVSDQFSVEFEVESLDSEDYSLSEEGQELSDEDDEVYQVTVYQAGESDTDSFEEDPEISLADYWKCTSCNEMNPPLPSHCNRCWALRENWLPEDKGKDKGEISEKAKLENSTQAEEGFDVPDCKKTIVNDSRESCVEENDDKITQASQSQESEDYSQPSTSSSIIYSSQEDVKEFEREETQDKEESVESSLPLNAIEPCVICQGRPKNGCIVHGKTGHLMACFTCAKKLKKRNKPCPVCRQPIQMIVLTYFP
Outline: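 Complex formed from refolded recombinant His-tagged human p53 (residues 1-312, expressed in E. coli BL21(DE3) RIL) and refolded MDM2, mixed 1:2, with excess MDM2 removed by gel filtration. Complex at 0.1 mM in 50 mM phosphate pH 7.4, 150 mM KCl, 5 mM DTT; formal protein:inhibitor molar ratio 1:1.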

[2] = Solubility of the compound in phosphate buffer at pH 7.4 by UV-Visible spectrophotometry; assay type: physicochemical
Outline: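 10 mM DMSO stock added one microlitre at a time, 10 min apart, to 20 mM phosphate buffer with 150 mM KCl, pH 7.4, at 25 °C. Precipitation followed as the rise in light-scattering absorbance over 500–900 nm.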

[3] = tested on: M14; assay: Induction of apoptosis in human M14 cells assessed as accumulation of p53 in nuclear fraction after 48 hrs by Western blotting analysis relative to control; assay type: functional, cell-based
[4] = tested on: M14; assay: Induction of apoptosis in human M14 cells assessed as accumulation of p53 in nuclear fraction after 24 hrs by Western blotting analysis relative to control; assay type: functional, cell-based
[5] = tested on: M14; assay: Induction of p53 expression in human M14 cells after 48 hrs by Western blotting analysis; assay type: functional, cell-based
Outline: (§1)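 Treated cells lysed in modified RIPA buffer (10 mM Tris-HCl pH 7.4, 150 mM NaCl, 1 mM EDTA, 1% NP40, 0.1% deoxycholate, 1 mM PMSF, protease inhibitors). Equal protein loads separated on 10–12% SDS-PAGE and blotted to nitrocellulose. Blocked in 10% milk/0.1% Tween-20, probed with anti-cyclin A or anti-p53 and HRP secondary; tubulin used as loading reference.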

[6] = tested on: M14; assay: Cell cycle arrest at G1/S phase in human M14 cells assessed as increase in cyclin A expression at IC50 after 48 hrs by Western blotting analysis; assay type: functional, cell-based; outline: as §1
[7] = tested on: M14; assay: Cell cycle arrest at G1/S phase in human M14 cells assessed as increase in cyclin A expression at IC50 after 24 hrs by Western blotting analysis; assay type: functional, cell-based; outline: as §1
[8] = tested on: M14; assay: Cell cycle arrest at S phase in human M14 cells assessed as change in size of nucleus after 24 hrs by DAPI staining-based fluorescence microscopy; assay type: functional
Outline: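 M14 cells grown on coverslips and dosed after 24 h. Fixed in 3.7% formaldehyde for 30 min, quenched with 0.1 M glycine, then DAPI-stained 20 min at room temperature. Nuclear areas measured by fluorescence microscopy image analysis. Mean ± SEM of at least twenty measurements; one-way ANOVA with Bonferroni post test.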

[9] = tested on: M14; assay: Induction of apoptosis in human M14 cells after 48 hrs by propidium iodide staining-based flow cytometry; assay type: functional, cell-based
Outline: (§2)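 5 × 10^4 M14 cells cultured 24 h, then dosed and cultured a further 24 or 48 h. Permeabilized cells labelled 30 min at 4 °C with propidium iodide in 0.1% sodium citrate/0.1% Triton X-100, then analysed by flow cytometry. For cell cycle, 10,000 events per sample assigned to G0/G1, S and G2/M. Each determination repeated three times.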

[10] = tested on: M14; assay: Cell cycle arrest in human M14 cells assessed as accumulation at G2/M phase after 24 hrs by propidium iodide staining-based flow cytometry; assay type: functional; settings: in the assay text read “accumulation at S phase” for “accumulation at G2/M phase”; outline: as §2
[11] = tested on: M14; assay: Cell cycle arrest in human M14 cells assessed as accumulation at S phase after 24 hrs by propidium iodide staining-based flow cytometry; assay type: functional; outline: as §2
[12] = tested on: M14; assay: Cell cycle arrest in human M14 cells assessed as accumulation at G0/G1 phase after 24 hrs by propidium iodide staining-based flow cytometry; assay type: functional; settings: in the assay text read “accumulation at S phase” for “accumulation at G0/G1 phase”; outline: as §2
[13] = tested on: M14; assay: Antiproliferative activity against human M14 cells assessed as cell viability incubated for 24 hrs followed by compound washout measured after 48 hrs by MTT assay; assay type: functional, cell-based
Outline: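 M14 cells exposed for 24 h, then medium removed and cells resuspended in compound-free medium. Further incubation for 24 and 48 h, then viability read by MTT: 1 mg/mL for 1–3 h at 37 °C, formazan dissolved in DMSO, absorbance at 550 and 620 nm.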

[14] = tested on: RAW264.7; assay: Antiproliferative activity against mouse RAW264.7 cells after 48 hrs by MTT assay; assay type: cell-based; settings: RAW264.7, 48 h
Outline: (§3)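 Cells grown at 37 °C in DMEM with 25 mM glucose, 10% fetal calf serum, penicillin/streptomycin and 2 mmol/L glutamine. 5000 cells per well; after 24 h, exposed to 100 nM–100 µM for 24 and 48 h. MTT 1 mg/mL for 1–3 h at 37 °C, formazan dissolved in DMSO, absorbance read at 550 and 620 nm. IC50 from four-parameter sigmoidal nonlinear regression.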

[15] = tested on: M14; assay: Cytostatic activity against human M14 cells at 5 to 10 uM after 24 hrs by trypan blue dye exclusion assay relative to control; assay type: functional, cell-based
Outline: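 Exponentially growing M14 cells plated and grown 24 h. Then treated at 5 and 10 µM in 0.1% DMSO for 24, 48 or 72 h. Stained with 0.2% trypan blue and counted in a hemocytometer; percentage of dead cells calculated.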

[16] = tested on: Jurkat; assay: Antiproliferative activity against human Jurkat cells after 48 hrs by MTT assay; assay type: functional, cell-based; outline: as §3
[17] = tested on: Huh-7; assay: Antiproliferative activity against human HuH7 cells after 48 hrs by MTT assay; assay type: functional, cell-based; settings: Huh-7, 48 h; outline: as §3
[18] = tested on: MCF7; assay: Antiproliferative activity against human MCF7 cells after 48 hrs by MTT assay; assay type: functional, cell-based; settings: MCF7, 48 h; outline: as §3
[19] = tested on: M14; assay: Antiproliferative activity against human M14 cells after 48 hrs by MTT assay; assay type: functional, cell-based; settings: M14, 48 h; outline: as §3
[20] = tested on: M14; assay: Induction of p53 expression in human M14 cells after 24 hrs by Western blotting analysis; assay type: functional, cell-based; outline: as §1

Structure (SMILES)	inhibition [1]	solubility [2] [µM]	Activity [3]	Activity [4]	Activity [5]	Activity [6]	Activity [7]	Activity [8]	Activity [9]	Activity [10]	Activity [11]	Activity [12]	Activity [13]	IC50 [14] [µM]	Activity [15]	IC50 [16] [µM]	IC50 [17] [µM]	IC50 [18] [µM]	IC50 [19] [µM]	Activity [20]
Cc1ccc(Cn2c(C(=O)NCc3cccc(Cl)c3)cc(C(=O)c3ccccc3)c2C)cc1	inactive	≤ 6.8	inactive	Active	inactive	Active	Active	Active	Active	Active	Active	Active	inactive	> 100	inactive	> 100	> 100	> 100	2.5	Active
Cc1c(C(=O)c2ccccc2)cc(C(=O)NCc2cccc(I)c2)n1Cc1ccccc1			inactive	Active	inactive	Active	Active	Active	Active	Active	Active	Active	inactive	> 100	inactive	> 100	> 100	> 100	5	Active
Cc1c(C(=O)c2ccccc2)cc(C(=O)NCc2cccc(Cl)c2)n1Cc1ccccc1			inactive	Active	inactive		Active	Active	Active	Active	Active	Active	inactive	> 100	inactive	> 100	> 100	> 100	7.5	Active
